Experimental data: ChEMBL document CHEMBL4665753, “Ecdysteroid Derivatives that Reverse P-Glycoprotein-Mediated Drug Resistance” (J Nat Prod, 2020)
Calls of active or inactive are those of the source. The calls are words filed in the database; no cut-off is given here.

Experiments:
Homo sapiens [1] = organism: Homo sapiens; assay: Stimulation of P-gp ATPase activity (unknown origin) assessed as increase in ATP consumption at 1 uM relative to control; conditions: filed as activator
Procedure, shortened: (§1)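 Luminescent P-gp-Glo assay on recombinant human P-gp in a membrane fraction (25 μg), with sodium orthovanadate (100 μM) as ATPase inhibitor. Reactions were started with 10 mM MgATP and stopped after 40 min with luciferase detection reagent; luminescence was read 60 min later. ATP consumption appears as lost luminescence. Activity is given as fold change versus untreated control, mean of three independent experiments.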

CEM/VLB100 = assay: Synergistic antiproliferative activity against human CEM/VLB100 cells assessed as reduction in cell viability at 1:10 test compound to vinblastine after 48 hrs by MTT assay
[2] = Cytotoxicity against human peripheral blood lymphocytes assessed as cell growth inhibition after 72 hrs in presence of PHA by MTT assay; assay type: functional; conditions: Lymphocyte
Procedure, shortened: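 Lymphocytes from healthy-donor buffy coats were isolated by density-gradient centrifugation and incubated overnight in RPMI-1640 with 10% FBS. Nonadherent cells were reseeded at 5 × 10^5 cells/mL in medium with 2.5 μg/mL PHA so they would proliferate, then exposed to a range of compound concentrations for 72 h. Viability was read by MTT at 560 nm. GI50 was taken as 50% proliferation inhibition.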

[3] = Cytotoxicity against human peripheral blood lymphocytes assessed as cell growth inhibition after 72 hrs by MTT assay; assay type: functional; conditions: Lymphocyte
Procedure, shortened: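 Resting, non-PHA-stimulated lymphocytes from healthy-donor buffy coats were isolated by density-gradient centrifugation and incubated overnight in RPMI-1640 with 10% FBS. Nonadherent cells were then seeded at 5 × 10^5 cells/mL with a range of compound concentrations for 72 h. Viability was read by MTT at 560 nm. GI50 was taken as 50% proliferation inhibition from log concentration plots.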

[4] = target: ATP-dependent translocase ABCB1 (Homo sapiens, UniProt P08183); assay: Inhibition of ABCB1 in human […] cells after 2 hrs by Hoechst dye based flow cytometric analysis; assay type: cell-based
Procedure, shortened: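 Medulloblastoma DAOY cells were treated with compounds at 10 μM for 2 h. Cells (10^6/mL) were stained with 5 μg/mL Hoechst 33342 in αMEM with 2% FBS for 90 min at 37 °C, then with 2 μg/mL propidium iodide at 4 °C for 10 min. Side-population cells were gated on PI-negative events on a Hoechst red vs blue plot under UV excitation, acquiring at least 30 000 live events.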

Homo sapiens [5] = organism: Homo sapiens; assay: Stimulation of P-gp ATPase activity (unknown origin) assessed as increase in ATP consumption at 10 uM relative to control; conditions: filed as activator; procedure, shortened: as §1

Chain of ATP-dependent translocase ABCB1 (P08183 whole entry): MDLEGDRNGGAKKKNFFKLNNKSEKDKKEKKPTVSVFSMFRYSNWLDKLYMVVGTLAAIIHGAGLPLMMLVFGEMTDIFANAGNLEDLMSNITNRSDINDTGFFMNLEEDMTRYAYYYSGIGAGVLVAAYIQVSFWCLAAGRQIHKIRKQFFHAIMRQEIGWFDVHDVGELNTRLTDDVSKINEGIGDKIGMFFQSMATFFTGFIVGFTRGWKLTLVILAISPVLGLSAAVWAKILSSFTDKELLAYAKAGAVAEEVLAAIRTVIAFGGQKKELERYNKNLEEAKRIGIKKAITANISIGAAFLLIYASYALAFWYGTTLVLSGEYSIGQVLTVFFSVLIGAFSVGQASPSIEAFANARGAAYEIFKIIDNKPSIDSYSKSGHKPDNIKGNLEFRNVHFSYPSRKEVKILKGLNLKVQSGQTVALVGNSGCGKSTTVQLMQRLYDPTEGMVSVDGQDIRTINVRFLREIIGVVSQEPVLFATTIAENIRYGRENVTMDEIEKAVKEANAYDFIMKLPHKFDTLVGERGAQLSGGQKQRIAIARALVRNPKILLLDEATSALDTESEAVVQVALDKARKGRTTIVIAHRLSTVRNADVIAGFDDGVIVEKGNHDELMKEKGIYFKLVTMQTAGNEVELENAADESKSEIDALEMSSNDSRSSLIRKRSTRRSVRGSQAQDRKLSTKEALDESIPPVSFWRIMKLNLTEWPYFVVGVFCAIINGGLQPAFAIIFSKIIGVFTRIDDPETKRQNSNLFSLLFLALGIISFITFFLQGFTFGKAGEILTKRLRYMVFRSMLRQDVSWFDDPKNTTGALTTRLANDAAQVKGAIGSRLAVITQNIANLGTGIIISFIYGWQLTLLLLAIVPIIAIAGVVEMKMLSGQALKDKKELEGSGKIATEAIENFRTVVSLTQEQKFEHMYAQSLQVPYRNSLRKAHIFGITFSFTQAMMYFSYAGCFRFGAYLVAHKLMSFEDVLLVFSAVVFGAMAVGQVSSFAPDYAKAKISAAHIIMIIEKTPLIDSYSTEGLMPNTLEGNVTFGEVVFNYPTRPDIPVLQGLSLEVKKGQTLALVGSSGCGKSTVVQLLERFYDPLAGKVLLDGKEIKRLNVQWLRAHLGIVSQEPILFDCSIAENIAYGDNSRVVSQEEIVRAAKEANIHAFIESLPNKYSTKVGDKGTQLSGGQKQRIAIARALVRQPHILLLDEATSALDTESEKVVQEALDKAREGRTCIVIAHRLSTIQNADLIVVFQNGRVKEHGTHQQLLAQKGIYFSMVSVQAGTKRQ

| SMILES | fold change (FC) (Homo sapiens [1]) | Activity (CEM/VLB100) | GI50 [2] | GI50 [3] | inhibition (INH) [4] | fold change (FC) (Homo sapiens [5]) |
| --- | --- | --- | --- | --- | --- | --- |
| CC(C)(O)CC[C@H]1OC2(CCCCC2)O[C@]1(C)[C@H]1CC[C@@]2(O)C3=CC(=O)[C@@H]4C[C@H]5OC6(CCCCC6)O[C@H]5C[C@]4(C)[C@H]3CC[C@]12C | 6 | Active | 42.8 µM | 61.7 µM | Active | – |
| CC(C)(O)CC[C@@H](OC(=O)c1ccccc1)[C@](C)(O)[C@H]1CC[C@@]2(O)C3=CC(=O)[C@@H]4C[C@@H](OC(=O)c5ccccc5)[C@@H](OC(=O)c5ccccc5)C[C@]4(C)[C@H]3CC[C@]12C | – | Active | 19.9 µM | > 100 µM | Active | 4 |
| COc1ccc(CCN(C)CCCC(C#N)(c2ccc(OC)c(OC)c2)C(C)C)cc1OC (stereo unspecified) | – | – | – | – | – | 4 |
